Measured values as given in ChEMBL document CHEMBL1144474, “Synthesis and anti-HIV-1 activity evaluation of 5-alkyl-2-alkylthio-6-(arylcarbonyl or alpha-cyanoarylmethyl)-3,4-dihydropyrimidin-4(3H)-ones as novel non-nucleoside HIV-1 reverse transcriptase inhibitors” (J Med Chem, 2007).

Columns and labels:
[1] = Selectivity index, CC50 for MT4 cells/IC50 for HIV1 3B; assay type: functional
Method in brief: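 Ratio of CC₅₀ in uninfected MT-4 cells to IC₅₀ against HIV-1 IIIB cytopathogenicity in MT-4 cells. Both values come from the 4-day, 37 °C MTT read-out, run in parallel.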

[2] = tested on: Human immunodeficiency virus 1; assay: Antiviral activity against wild type HIV1 3B in MT4 cells after 4 days by MTT method; assay type: functional, organism-based; details: Human immunodeficiency virus 1, 3B, MT4, 96 h
Method in brief: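 MT-4 cells at 1 × 10⁵ cells/mL infected with HIV-1 IIIB (titrated as CCID₅₀) at MOI 0.02, then plated right away into serial compound dilutions (DMSO stocks, 50 mM or higher). After 4 days at 37 °C, viable cells were counted by MTT. IC₅₀ is the concentration giving 50% protection from viral cytopathogenicity.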

[3] = Cytotoxicity against MT4 cells after 4 days by MTT method; assay type: cell-based; details: human
Method in brief: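 Uninfected MT-4 cells were run in parallel with the infected cultures across a range of compound concentrations (DMSO stocks, 50 mM or higher). After 4 days at 37 °C, viability was read by MTT. CC₅₀ is the concentration that cuts normal cell viability by 50%.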

[4] = tested on: Human immunodeficiency virus 1; assay: Antiviral activity against HIV1 3B in human PBMC assessed by measuring p24 antigen production after 7 days by ELISA; assay type: functional, organism-based; details: Human immunodeficiency virus 1, 3B, 168 h
Method in brief: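 Donor PBMCs were isolated by density centrifugation, stimulated with PHA for 3 days and washed in PBS. Cells (2 × 10⁵/200 µL) were plated in serial compound dilutions and infected with HIV at 1000 CCID₅₀ per mL. On day 4, medium was partly replaced with fresh medium containing compound. p24 antigen in the supernatant was measured by ELISA on day 7.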

[5] = Cytotoxicity against mock-infecected human PBMC; assay type: cell-based; details: mock-infected PBMC
[6] = Selectivity index, CC50 for PBMC/IC50 for HIV1 3B; assay type: functional

| IC50 [4] | SMILES | Ratio CC50/IC50 [1] | IC50 [2] | CC50 at 96 h [3] | CC50 [5] | Ratio CC50/IC50 [6] |
| --- | --- | --- | --- | --- | --- | --- |
| – | COc1ccc(CSc2nc(C(C#N)c3ccccc3)c(C(C)C)c(=O)[nH]2)cc1 (stereo unspecified) | 8 | 3.53 µM | 26.8 µM | – | – |
| – | Cc1c(C(C#N)c2cccc3ccccc23)nc(SC2CCCC2)[nH]c1=O (stereo unspecified) | 61 | 0.8 µM | 49.4 µM | – | – |
| – | CCc1c(C(C#N)c2cccc3ccccc23)nc(SCc2ccc([N+](=O)[O-])cc2)[nH]c1=O (stereo unspecified) | 20 | 1.25 µM | 24.5 µM | – | – |
| 0.99 µM | Cc1c(C(C#N)c2cccc3ccccc23)nc(SCC(=O)c2ccccc2)[nH]c1=O (stereo unspecified) | 1500 | 0.09 µM | 164 µM | 69.9 µM | 70 |
| – | C=CCSc1nc(C(=O)c2cccc3ccccc23)c(CC)c(=O)[nH]1 | 12 | 16.9 µM | 210 µM | – | – |
| – | COc1ccc(CSc2nc(C(C#N)c3cccc4ccccc34)c(C(C)C)c(=O)[nH]2)cc1 (stereo unspecified) | <1 | > 2.09 µM | 2.09 µM | – | – |
| – | CCSc1nc(C(=O)c2cccc3ccccc23)c(CC)c(=O)[nH]1 | 7 | 27.8 µM | 197 µM | – | – |
| – | CCc1c(C(=O)c2ccc3ccccc3c2)nc(SCc2ccccc2)[nH]c1=O | <=3 | ≥ 60.8 µM | 157 µM | – | – |
| – | CCc1c(C(C#N)c2cccc3ccccc23)nc(SC2CCCC2)[nH]c1=O (stereo unspecified) | 293 | 0.18 µM | 51.9 µM | – | – |
| – | CCSc1nc(C(=O)c2cccc3ccccc23)cc(=O)[nH]1 | 6 | 37.6 µM | 242 µM | – | – |
| – | N#CC(c1cc(=O)[nH]c(SC2CCCC2)n1)c1cccc2ccccc12 (stereo unspecified) | <1 | > 22.8 µM | 22.8 µM | – | – |
| – | CCc1c(C(=O)c2cccc3ccccc23)nc(SC(C)C)[nH]c1=O | 26 | 6.79 µM | 179 µM | – | – |
| 1.66 µM | CCc1c(C(C#N)c2cccc3ccccc23)nc(SC(C)C)[nH]c1=O (stereo unspecified) | >1400 | 0.24 µM | > 344 µM | > 68.9 µM | >41 |
| – | Cc1c(C(=O)c2ccccc2)nc(SC(C)C)[nH]c1=O | 128 | 2.05 µM | 263 µM | – | – |
| – | O=C(CSc1nc(C(=O)c2cccc3ccccc23)cc(=O)[nH]1)c1ccccc1 | – | > 304 µM | > 304 µM | – | – |
| – | CC(C)c1c(C(C#N)c2cccc3ccccc23)nc(SC2CCCC2)[nH]c1=O (stereo unspecified) | 5 | 1.34 µM | 7.32 µM | – | – |
| – | CCc1c(C(=O)c2ccccc2)nc(SC2CCCC2)[nH]c1=O | 13 | 4.69 µM | 60.4 µM | – | – |
| – | Cc1c(C(C#N)c2ccccc2)nc(SC(C)C)[nH]c1=O (stereo unspecified) | 4600 | 0.002 µM | 10.8 µM | – | – |
| – | COc1ccc(CSc2nc(C(C#N)c3c(Cl)cccc3Cl)c(C(C)C)c(=O)[nH]2)cc1 (stereo unspecified) | <1 | > 23.5 µM | 23.5 µM | – | – |

| IC50 [4] | SMILES | Ratio CC50/IC50 [1] | IC50 [2] | CC50 at 96 h [3] | CC50 [5] | Ratio CC50/IC50 [6] |
| --- | --- | --- | --- | --- | --- | --- |
| – | CC(C)c1c(C(=O)c2cccc3ccccc23)nc(SC2CCCC2)[nH]c1=O | 2 | 10.9 µM | 24.7 µM | – | – |
| – | CCc1c(C(C#N)c2cccc3ccccc23)nc(SCC(=O)c2ccc(Cl)cc2)[nH]c1=O (stereo unspecified) | <=3 | ≥ 35.7 µM | 117 µM | – | – |
| – | C=CCSc1nc(C(C#N)c2cccc3ccccc23)c(CC)c(=O)[nH]1 (stereo unspecified) | >585 | 0.58 µM | > 346 µM | – | – |
| – | O=C(c1cc(=O)[nH]c(SC2CCCC2)n1)c1cccc2ccccc12 | <1 | > 21 µM | 21 µM | – | – |
| – | C#CCSc1nc(C(=O)c2cccc3ccccc23)c(C)c(=O)[nH]1 | <1 | > 124 µM | 124 µM | – | – |
| – | Cc1c(C(C#N)c2ccccc2)nc(SC2CCCC2)[nH]c1=O (stereo unspecified) | 9 | 6.34 µM | 59 µM | – | – |
| – | CCc1c(C(C#N)c2c(Cl)cccc2Cl)nc(SCc2ccc([N+](=O)[O-])cc2)[nH]c1=O (stereo unspecified) | 11 | 2.22 µM | 23.5 µM | – | – |
| – | CCc1c(C(C#N)c2ccccc2)nc(SCc2ccc([N+](=O)[O-])cc2)[nH]c1=O (stereo unspecified) | 26 | 1.33 µM | 34.2 µM | – | – |
| – | CCSc1nc(C(=O)c2ccccc2)cc(=O)[nH]1 | <1 | > 247 µM | 247 µM | – | – |
| – | Cc1c(C(C#N)c2ccccc2)nc(SCC(=O)c2ccccc2)[nH]c1=O (stereo unspecified) | 7 | 7.28 µM | 53.8 µM | – | – |
| – | CCSc1nc(C(C#N)c2cccc3ccccc23)c(CC)c(=O)[nH]1 (stereo unspecified) | 103 | 1.17 µM | 122 µM | – | – |
| – | CC(C)Sc1nc(C(C#N)c2cccc3ccccc23)cc(=O)[nH]1 (stereo unspecified) | 82 | 0.66 µM | 53.2 µM | – | – |
| – | Cc1c(C(C#N)c2cccc3ccccc23)nc(SCC(=O)c2ccc(Cl)cc2)[nH]c1=O (stereo unspecified) | 32 | 4.71 µM | 148 µM | – | – |
| – | CCc1c(C(=O)c2cccc3ccccc23)nc(SCc2ccccc2)[nH]c1=O | – | > 312 µM | > 312 µM | – | – |
| – | Cc1c(Sc2ccccc2)n(COCCO)c(=O)[nH]c1=O [HEPT] | 80 | – | – | – | – |
| – | Cc1ccnc2c1NC(=O)c1cccnc1N2C1CC1 [NEVIRAPINE] | >800 | 0.25 µM | > 200 µM | – | – |
| – | CCc1c(C(C#N)c2ccccc2)nc(SC(C)C)[nH]c1=O (stereo unspecified) | 91 | 0.64 µM | 58 µM | – | – |
| – | C#CCSc1nc(C(C#N)c2cccc3ccccc23)c(C)c(=O)[nH]1 (stereo unspecified) | 17 | 2.7 µM | 46.1 µM | – | – |
| – | C#CCSc1nc(C(C#N)c2cccc3ccccc23)c(CC)c(=O)[nH]1 (stereo unspecified) | 10 | 4.85 µM | 48 µM | – | – |
